Experiments:
Tubulin = Tubulin (Bos taurus, UniProt Q6B856+Q862L2+Q862F3); assay: Drug concentration needed to produce a 50% reduction of bovine brain tubulin polymerization relative to the control
[1] = Inhibition of DNA topoisomerase II from rat liver measured as 50% reduction in the amount of minicircle DNA relative to the control
P388 [2] = assay: Cytotoxicity against P388 leukemia; assay type: functional, cell-based; settings: Mus musculus
SBC-3 = assay: Inhibition of growth of lung small cell carcinoma SBC-3 cell line; assay type: functional; settings: Homo sapiens, read-out: ED50 (the source's name)
In short: (§1)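 Human tumour cell lines plated and grown 24 h in a CO2 incubator, then exposed to compound for 96 or 4 h. Cells counted by hemocytometer. IC50 is the concentration giving 50% reduction in cell number versus untreated control.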

P388 [3] = assay: Antitumor activity in vivo expressed as the percentage increase in life span at the P388 dose of 4 (mg/kg/day); assay type: functional, Mus musculus
In short: (§2)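 P388 leukaemia, 1 × 10^6 cells given sc to male CDF1 mice (5 weeks old) on day 0. Drug was dosed iv on days 1–5 in saline with 3.5% DMSO and 6.5% Tween 80. Groups had 7 mice; controls had 10. ILS was calculated from mean survival time of treated versus control mice, excluding 30-day survivors.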

COLO 320DM = assay: Inhibition of growth of colon cancer COLO 320DM cell line; assay type: functional; settings: Homo sapiens, read-out: ED50 (the source's name)
In short: (§3)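 Cells were seeded and cultured for 24 h, then exposed to drug for 96 or 4 h. Cells were counted by hemocytometer. IC50 is the concentration giving a 50% reduction in cell number relative to control.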

[4] = test system: Lewis lung carcinoma cell line; assay: Mean body weight change after inoculation of 3.2 x 10 e 5 cells iv and administration of compounds iv from days 1-5 at the dose of 7 (mg/kg/day); assay type: functional, Mus musculus
In short: (§4)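 Male BDF1 mice (5 weeks) given 3.2 x 10^5 Lewis lung carcinoma cells iv on day 0, then dosed iv on days 1–5. Seven mice per group, 14 controls. Mean body weight change (g) taken from day 0 to day 6.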

[5] = test system: Lewis lung carcinoma cell line; assay: Mean body weight change after inoculation of 3.2 x 10 e 5 cells iv and administration of compounds iv from days 1-5 at the dose of 4 (mg/kg/day); assay type: functional, Mus musculus; in short: as §4
ACHN = assay: Inhibition of growth of renal cancer ACHN cell line; assay type: functional; settings: Homo sapiens, read-out: ED50 (the source's name); in short: as §1
P388 [6] = assay: Antitumor activity in vivo expressed as the percentage increase in life span at the P388 dose of 2.3 (mg/kg/day); assay type: functional, Mus musculus; in short: as §2
[7] = Inhibition of growth of lung non-small cell carcinoma PC-7 cell line; assay type: functional; settings: Homo sapiens, read-out: ED50 (the source's name); in short: as §3
P388 [8] = assay: Antitumor activity in vivo expressed as the percentage increase in life span at the P388 dose of 1..3 (mg/kg/day); assay type: functional, Mus musculus; in short: as §2
[9] = test system: Lewis lung carcinoma cell line; assay: Increased life span at the lewis lung dose of 4 (mg/kg/day); assay type: functional, Mus musculus
[10] = test system: Lewis lung carcinoma cell line; assay: Percentage inhibition of tumor growth at the lewis lung dose of 4 (mg/kg/ day); assay type: functional, Mus musculus
In short: (§5)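 Lewis lung carcinoma fragments (2 mm3) implanted sc into male BDF1 mice (5 weeks) on day 0. Compound given iv on days 4–8, in saline or saline with 3.5% DMSO and 6.5% Tween 80. Seven mice per group, 10 controls. Percent inhibition from mean tumour weight versus control on day 17; p<0.05, 0.01 or 0.001 versus control.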

[11] = test system: Lewis lung carcinoma cell line; assay: Increased life span at the lewis lung dose of 1.3 (mg/kg/day); assay type: functional, Mus musculus
[12] = Inhibition of growth of renal cancer G-402 cell line; assay type: functional; settings: Homo sapiens, read-out: ED50 (the source's name); in short: as §1
Mus musculus = assay: The number of mice survived for 30 days at the dose of 5 (mg/kg/day); assay type: functional
[13] = test system: Lewis lung carcinoma cell line; assay: Percentage inhibition of tumor growth at the lewis lung dose of 7 (mg/kg/ day); assay type: functional, Mus musculus; in short: as §5
[14] = Inhibition of growth of colon carcinoma COLO 2-1 cell line; assay type: functional; settings: Homo sapiens, read-out: ED50 (the source's name); in short: as §3
[15] = Inhibition of growth of hepatoma HLF cell line; assay type: functional; settings: Homo sapiens, read-out: ED50 (the source's name); in short: as §3
[16] = test system: Lewis lung carcinoma cell line; assay: Increased life span at the lewis lung dose of 7 (mg/kg/day); assay type: functional, Mus musculus
[17] = test system: Lewis lung carcinoma cell line; assay: Increased life span at the lewis lung dose of 2.3 (mg/kg/day); assay type: functional, Mus musculus
A549 = assay: Inhibition of growth lung non-small cell carcinoma A-549 cell line; assay type: functional; settings: Homo sapiens, read-out: ED50 (the source's name); in short: as §3
[18] = test system: Lewis lung carcinoma cell line; assay: Mean body weight change after inoculation of 3.2 x 10 e 5 cells iv and administration of compounds iv from days 1-5 at the dose of 0.77 (mg/kg/day); assay type: functional, Mus musculus; in short: as §4
[19] = test system: Lewis lung carcinoma cell line; assay: Mean body weight change after inoculation of 3.2 x 10 e 5 cells iv and administration of compounds iv from days 1-5 at the dose of 1.3 (mg/kg/day); assay type: functional, Mus musculus; in short: as §4
[20] = Inhibition of growth of lung small cell carcinoma RERF-LC-MA cell line; assay type: functional; settings: Homo sapiens; read-out: ED50 (the source's name); in short: as §3
Homo sapiens = species on record: Homo sapiens; assay: Inhibition of growth of hepatoma HLE cell line; assay type: functional; settings: read-out: ED50 (the source's name); in short: as §3
[21] = test system: Lewis lung carcinoma cell line; assay: Mean body weight change after inoculation of 3.2 x 10 e 5 cells iv and administration of compounds iv from days 1-5 at the dose of 2.3 (mg/kg/day); assay type: functional, Mus musculus; in short: as §4
[22] = test system: Lewis lung carcinoma cell line; assay: Increased life span at the lewis lung dose of 0.77 (mg/kg/day); assay type: functional, Mus musculus

COc1cc([C@@H]2c3cc4c(cc3[C@@H](CCN(C)Cc3ccncc3)C3COC(=O)[C@@H]32)OCO4)cc(OC)c1O.Cl.Cl (some centres undefined)
IC50 (Tubulin): > 100 µM
IC50 [1]: 31.4 µM
IC50 (P388 [2]): 0.1 µM

COc1cc([C@@H]2c3cc4c(cc3[C@@H](CCN(C)CCN3CCCCC3)C3COC(=O)[C@@H]32)OCO4)cc(OC)c1O.Cl.Cl (some centres undefined)
EC50 (SBC-3): 0.54 µg/mL
ILS max (P388 [3]): 259%
EC50 (COLO 320DM): 3.2 µg/mL
IC50 (Tubulin): > 167 µM
bwc [4]: -3.5 g
IC50 [1]: 60.9 µM
bwc [5]: -1 g
EC50 (ACHN): 2.7 µg/mL
ILS max (P388 [6]): 165%
EC50 [7]: 4.4 µg/mL
ILS max (P388 [8]): 131%
ILS max [9]: 108%
Inhibition [10]: 72%
ILS max [11]: 14%
EC50 [12]: 0.35 µg/mL
Survivors (Mus musculus): 6
Inhibition [13]: 97%
EC50 [14]: 29 µg/mL
EC50 [15]: 4 µg/mL
ILS max [16]: 55%
ILS max [17]: 75%
EC50 (A549): 1.8 µg/mL
bwc [18]: 0.7 g
bwc [19]: 0.1 g
EC50 [20]: 27 µg/mL
EC50 (Homo sapiens): 0.36 µg/mL
bwc [21]: -0.6 g
ILS max [22]: 20%

COc1cc([C@@H]2c3cc4c(cc3[C@@H](CCN(C)CCCN(C)C)C3COC(=O)[C@@H]32)OCO4)cc(OC)c1O.Cl.Cl (some centres undefined)
IC50 (Tubulin): > 100 µM
IC50 [1]: 26.9 µM
IC50 (P388 [2]): 0.055 µM

COc1cc([C@@H]2c3cc4c(cc3[C@@H](CCN(C)CCCCCCN(C)C)C3COC(=O)[C@@H]32)OCO4)cc(OC)c1O.Cl.Cl (some centres undefined)
IC50 (Tubulin): > 133 µM
IC50 [1]: 30 µM
IC50 (P388 [2]): 0.037 µM

COc1cc([C@@H]2c3cc4c(cc3[C@@H](CCN(C)Cc3ccccn3)C3COC(=O)[C@@H]32)OCO4)cc(OC)c1O.Cl.Cl (some centres undefined)
IC50 (Tubulin): > 100 µM
IC50 [1]: 31.4 µM
IC50 (P388 [2]): 0.14 µM

COc1cc([C@@H]2c3cc4c(cc3[C@@H](CCN(C)CCN3CCOCC3)C3COC(=O)[C@@H]32)OCO4)cc(OC)c1O.Cl.Cl (some centres undefined)
IC50 (Tubulin): > 167 µM
IC50 [1]: 116 µM
IC50 (P388 [2]): 0.26 µM

COc1cc([C@@H]2c3cc4c(cc3[C@@H](CCNCCN(C)C)C3COC(=O)[C@@H]32)OCO4)cc(OC)c1O.Cl.Cl (some centres undefined)
IC50 (Tubulin): > 100 µM
IC50 [1]: 13.3 µM
IC50 (P388 [2]): 0.04 µM

COc1cc([C@@H]2c3cc4c(cc3[C@@H](CCN(C)N3CCN(C)CC3)C3COC(=O)[C@@H]32)OCO4)cc(OC)c1O.Cl.Cl (some centres undefined)
IC50 (Tubulin): > 100 µM
IC50 [1]: 32.3 µM
IC50 (P388 [2]): 0.0043 µM

CCN(CC)CCN(C)CC[C@@H]1c2cc3c(cc2[C@@H](c2cc(OC)c(O)c(OC)c2)[C@H]2C(=O)OCC12)OCO3.Cl.Cl (some centres undefined)
IC50 (Tubulin): > 100 µM
IC50 [1]: 53.8 µM
IC50 (P388 [2]): 0.037 µM

COc1cc([C@@H]2c3cc4c(cc3[C@@H](CC(=O)O)C3COC(=O)[C@@H]32)OCO4)cc(OC)c1O (some centres undefined)
IC50 (P388 [2]): 15 µM

COc1cc([C@@H]2c3cc4c(cc3[C@@H](CCCO)C3COC(=O)[C@@H]32)OCO4)cc(OC)c1O (some centres undefined)
IC50 (Tubulin): 26 µM
IC50 [1]: 42.1 µM
IC50 (P388 [2]): 0.05 µM

COc1cc([C@@H]2c3cc4c(cc3[C@@H](CCO)C3COC(=O)[C@@H]32)OCO4)cc(OC)c1O (some centres undefined)
IC50 (Tubulin): 2 µM
IC50 [1]: 13.8 µM
IC50 (P388 [2]): 0.05 µM

COc1cc([C@@H]2c3cc4c(cc3[C@@H](CC(=O)NCCc3cccn3C)C3COC(=O)[C@@H]32)OCO4)cc(OC)c1O.Cl (some centres undefined)
IC50 (Tubulin): > 100 µM
IC50 (P388 [2]): 1.5 µM

COc1cc([C@@H]2c3cc4c(cc3[C@@H](CCN(C)CCO)C3COC(=O)[C@@H]32)OCO4)cc(OC)c1O.Cl (some centres undefined)
IC50 (Tubulin): > 100 µM
IC50 [1]: 17.2 µM
IC50 (P388 [2]): 0.07 µM

From ChEMBL document CHEMBL1127046, “Antitumor agents. 3. Synthesis and biological activity of 4 beta-alkyl derivatives containing hydroxy, amino, and amido groups of 4'-O-demethyl-4-desoxypodophyllotoxin as antitumor agents” (J Med Chem, 1993)
